Here are results for one compound from ChEMBL document CHEMBL1121938, “Hypocholesterolemic and antiaggregatory properties of 2-hydroxytetronic acid redox analogues an their relationship to clofibric acid” (1982).

In experiment [1] the test system is Rattus norvegicus. Kind of experiment: Effect of compound was measured on serum total triglycerides in male Dawley rats at the dose of 0.2 mmol/kg (day-1). The format is functional, organism-based. In short, it runs like this: (§1)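 Serum triglycerides were measured with an enzymatic triglyceride reagent on a bichromatic analyzer. Rats were male Sprague-Dawley (180-210 g) fed a high-cholesterol diet, n = 6 per group, dosed orally twice daily for 14 days in 0.25% methylcellulose or vehicle. They were fasted 16-18 h before blood collection on days -1, +4, +7, +10 (orbital plexus, light ether) and +14 (aorta). Analysis was repeated-measures ANOVA with Duncan's test.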

Experiment [2] concerns Rattus norvegicus. In words: Effect of compound was measured on serum total cholesterol in male Dawley rats at the dose of 0.4 mmol/kg (day+14). The format is functional, organism-based. In a few lines: (§2)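 Serum total cholesterol was measured enzymatically on a bichromatic analyzer. Serum was separated after clotting on ice (2000g, 10 min), held at 4 °C and assayed within 48 h. Rats were male Sprague-Dawley on a high-cholesterol diet, n = 6, dosed orally twice daily for 14 days in 0.25% methylcellulose (1.0 mL/100 g). They were fasted 16-18 h before each bleed. Results are in mg/dL ± SD.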

Experiment [3] is described as follows: Effect of compound was measured on serum heparin-MnCl2 precipated ipoprotein Dawley rats at 0.4 mmol/kg dose(day-1). Type of experiment: functional. In short, it runs like this:
(§3)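 Cholesterol-fed male Sprague-Dawley rats, n = 6 per group, given compound or 0.25% methylcellulose orally twice daily for 14 days, and fasted 16-18 h before each bleed (days -1, +4, +7, +10, +14). Heparin-MnCl2 precipitable lipoprotein cholesterol was taken as serum total cholesterol minus α-lipoprotein cholesterol. It is reported as a ratio to α-LP cholesterol ± SD. Analysis was ANOVA with repeated measures and Duncan's test.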

Experiment [4] concerns Rattus norvegicus. Kind of experiment: Effect of compound on liver CH levels in male Dawley rats at the dose of 0.4 mmol/kg. Also on record: unit: g/100 g wet liver. The format is functional. In short, it runs like this:
(§4)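 Male Sprague-Dawley rats (180-210 g) were kept on a high-cholesterol diet for 1 week before and throughout treatment. Groups of n = 6 received drug in 0.25% methylcellulose orally twice daily for 14 days, or vehicle. After a 16-18 h fast, livers were excised at day +14 and homogenized in 0.1 M Tris-HCl pH 7.2 with 1.15% KCl. Lipids were extracted from 25% w/v homogenate and reported as g/100 g wet liver ± SD; groups compared by ANOVA and Duncan's test.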

Experiment [5] concerns Rattus norvegicus. In words: Effect of compound was measured on serum alpha-lipoprotein in male Dawley rats at the dose of 0.2 mmol/kg (day-1). The format is functional. In a few lines: (§5)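 Male Sprague-Dawley rats (180-210 g) fed a high-cholesterol diet for 1 week before and throughout dosing. Groups of n = 6 were dosed orally twice daily for 14 days in 0.25% methylcellulose, with vehicle controls. Rats were fasted 16-18 h before orbital bleeds on days -1, +4, +7 and +10, and by aortic exsanguination on day +14. Serum α-lipoprotein cholesterol was measured by polyanionic precipitation, in mg/dL ± SD.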

The nature of experiment [6]: Effect of compound was measured on serum heparin-MnCl2 precipated ipoprotein Dawley rats at 0.4 mmol/kg dose(day+4). Type of experiment: functional. In a few lines: as §3
The test system of experiment [7] is Rattus norvegicus. Kind of experiment: Effect of compound was measured on serum total triglycerides in male Dawley rats at the dose of 0.4 mmol/kg (day+7). The format is functional, organism-based. In a few lines: as §1
The subject of experiment [8] is Rattus norvegicus. Kind of experiment: Effect of compound was measured on serum alpha-lipoprotein in male Dawley rats at the dose of 0.2 mmol/kg (day+14). The format is functional. In a few lines: as §5
Experiment [9] relates to Rattus norvegicus. In words: Effect of compound was measured on serum total cholesterol in male Dawley rats at the dose of 0.2 mmol/kg (day+4). The format is functional, organism-based. In a few lines: as §2
Experiment [10] can be described thus: Effect of compound on liver to body weight ratio in male Dawley rats at the dose of 0.4 mmol/kg. The format is functional. In short, it runs like this: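 Male Sprague-Dawley rats (180-210 g) were kept on a cholesterol-rich diet and dosed orally twice daily for 14 days in 0.25% methylcellulose; vehicle controls received the same; n = 6 per group. After a 16-18 h fast, rats were exsanguinated at day +14. Livers were removed, rinsed in ice-cold buffer, blotted and weighed, and related to body weight. Data were analysed by repeated-measures ANOVA with Duncan's multiple range test.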

For experiment [11], the system named is Rattus norvegicus. In words: Effect of compound was measured on serum total triglycerides in male Dawley rats at the dose of 0.4 mmol/kg (day+10). Type of experiment: functional, organism-based. In short, it runs like this: as §1
In experiment [12] the test system is Rattus norvegicus. Kind of experiment: Effect of compound on liver CH levels in male Dawley rats at the dose of 0.2 mmol/kg. The format is functional. In short, it runs like this: as §4
Experiment [13] in a line: Effect of compound was measured on serum heparin-MnCl2 precipated ipoprotein Dawley rats at 0.2 mmol/kg dose(day+7). Type of experiment: functional. In short, it runs like this: as §3

SMILES strings stand for the structures.

Consider `O=C1C(O)=C(O)OC1c1ccc(Cl)cc1` (stereo not drawn), for which the Serum total triglycerides in the experiment with Rattus norvegicus [1] came to 313 mg/dL; in the experiment with Rattus norvegicus [7] it was 147 mg/dL; in the experiment on Rattus norvegicus [11], 139 mg/dL. The figures for the serum total cholesterol in the experiment on Rattus norvegicus [2] and in the experiment with Rattus norvegicus [9] were 138 mg/dL and 195 mg/dL, respectively. Further, the Ratio in [3] was determined as 3.96; in [6], 2.79; in experiment [10], 3.6; in experiment [13] it was 4.03. Besides, the “Liver CH levels” value in the experiment with Rattus norvegicus [4] was 2.93; in the experiment on Rattus norvegicus [12], 3.28. Besides, the Alpha-lipoprotein cholesterol in the experiment with Rattus norvegicus [5] was 40.8 mg/dL; in the experiment with Rattus norvegicus [8], 48.5 mg/dL.
